According to ChEMBL document CHEMBL1765020, “Synthesis and structure-affinity relationships of novel dibenzylideneacetone derivatives as probes for β-amyloid plaques” (J Med Chem, 2011):

Key:
Kidney [1] = test: Biodistribution in ddY mouse kidney at 1 uCi/100 uL, iv after 30 mins by gamma counting; format: ADME, organism-based; settings: in vivo, 0.5 h
Stomach [2] = test: Biodistribution in ddY mouse stomach at 1 uCi/100 uL, iv after 15 mins by gamma counting; format: ADME, organism-based; settings: in vivo, 0.25 h
Intestine [3] = test: Biodistribution in ddY mouse intestine at 1 uCi/100 uL, iv after 30 mins by gamma counting; format: ADME, organism-based; settings: in vivo, 0.5 h
How it was run: (§1)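 Normal female ddY mice (5 weeks, about 20 g; n = 4 per group) received radiotracer iv. Organs were removed and weighed at 2–120 min and counted in a γ-counter. Percent dose per gram of wet tissue was calculated against diluted aliquots of the injected material and reported as mean ± SD.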

Kidney [4] = test: Biodistribution in ddY mouse kidney at 1 uCi/100 uL, iv after 2 mins by gamma counting; format: ADME, organism-based; settings: in vivo; how it was run: as §1
Kidney [5] = test: Biodistribution in ddY mouse kidney at 1 uCi/100 uL, iv after 120 mins by gamma counting; format: ADME, organism-based; settings: in vivo, 2 h; how it was run: as §1
Spleen [6] = test: Biodistribution in ddY mouse spleen at 1 uCi/100 uL, iv after 30 mins by gamma counting; format: ADME, organism-based; settings: in vivo, 0.5 h
Blood [7] = test: Biodistribution in ddY mouse blood at 1 uCi/100 uL, iv after 60 mins by gamma counting; format: ADME, organism-based; settings: in vivo, 1 h; how it was run: as §1
Spleen [8] = test: Biodistribution in ddY mouse spleen at 1 uCi/100 uL, iv after 120 mins by gamma counting; format: ADME, organism-based; settings: in vivo, 2 h
Kidney [9] = test: Biodistribution in ddY mouse kidney at 1 uCi/100 uL, iv after 60 mins by gamma counting; format: ADME, organism-based; settings: in vivo, 1 h
Brain [10] = test: Biodistribution in ddY mouse brain at 1 uCi/100 uL, iv after 30 mins by gamma counting; format: ADME, organism-based; settings: in vivo, 0.5 h; how it was run: as §1
Intestine [11] = test: Biodistribution in ddY mouse intestine at 1 uCi/100 uL, iv after 120 mins by gamma counting; format: ADME, organism-based; settings: in vivo, 2 h; how it was run: as §1
Heart [12] = test: Biodistribution in ddY mouse heart at 1 uCi/100 uL, iv after 60 mins by gamma counting; format: ADME, organism-based; settings: in vivo, 1 h; how it was run: as §1
Stomach [13] = test: Biodistribution in ddY mouse stomach at 1 uCi/100 uL, iv after 30 mins by gamma counting; format: ADME, organism-based; settings: in vivo, 0.5 h
Blood [14] = test: Biodistribution in ddY mouse blood at 1 uCi/100 uL, iv after 30 mins by gamma counting; format: ADME, organism-based; settings: in vivo, 0.5 h; how it was run: as §1
Heart [15] = test: Biodistribution in ddY mouse heart at 1 uCi/100 uL, iv after 30 mins by gamma counting; format: ADME, organism-based; settings: in vivo, 0.5 h; how it was run: as §1
[16] = Partition coefficient, log D of the compound; format: physicochemical; settings: octanol/water
How it was run: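 Radiotracer partitioned between n-octanol and PBS: vortexed 3 min at room temperature, centrifuged 5 min at 3000 rpm. Weighed samples of the octanol (100 μL) and buffer (500 μL) layers were counted. log D is the log of the ratio of counts per gram, octanol versus PBS.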

Spleen [17] = test: Biodistribution in ddY mouse spleen at 1 uCi/100 uL, iv after 2 mins by gamma counting; format: ADME, organism-based; settings: in vivo
Brain [18] = test: Biodistribution in ddY mouse brain at 1 uCi/100 uL, iv after 120 mins by gamma counting; format: ADME, organism-based; settings: in vivo, 2 h; how it was run: as §1
Lung [19] = test: Biodistribution in ddY mouse lung at 1 uCi/100 uL, iv after 60 mins by gamma counting; format: ADME, organism-based; settings: in vivo, 1 h
Intestine [20] = test: Biodistribution in ddY mouse intestine at 1 uCi/100 uL, iv after 2 mins by gamma counting; format: ADME, organism-based; settings: in vivo; how it was run: as §1
Blood [21] = test: Biodistribution in ddY mouse blood at 1 uCi/100 uL, iv after 15 mins by gamma counting; format: ADME, organism-based; settings: in vivo, 0.25 h; how it was run: as §1
Intestine [22] = test: Biodistribution in ddY mouse intestine at 1 uCi/100 uL, iv after 60 mins by gamma counting; format: ADME, organism-based; settings: in vivo, 1 h; how it was run: as §1
Thyroid gland [23] = test: Biodistribution in ddY mouse thyroid at 1 uCi/100 uL, iv after 30 mins by gamma counting; format: ADME, organism-based; settings: in vivo, 0.5 h
Lung [24] = test: Biodistribution in ddY mouse lung at 1 uCi/100 uL, iv after 15 mins by gamma counting; format: ADME, organism-based; settings: in vivo, 0.25 h
Thyroid gland [25] = test: Biodistribution in ddY mouse thyroid at 1 uCi/100 uL, iv after 120 mins by gamma counting; format: ADME, organism-based; settings: in vivo, 2 h
Liver [26] = test: Biodistribution in ddY mouse liver at 1 uCi/100 uL, iv after 60 mins by gamma counting; format: ADME, organism-based; settings: in vivo, 1 h
Brain [27] = test: Biodistribution in ddY mouse brain at 1 uCi/100 uL, iv after 60 mins by gamma counting; format: ADME, organism-based; settings: in vivo, 1 h; how it was run: as §1
Liver [28] = test: Biodistribution in ddY mouse liver at 1 uCi/100 uL, iv after 30 mins by gamma counting; format: ADME, organism-based; settings: in vivo, 0.5 h
Brain [29] = test: Biodistribution in ddY mouse brain at 1 uCi/100 uL, iv after 2 mins by gamma counting; format: ADME, organism-based; settings: in vivo; how it was run: as §1
Spleen [30] = test: Biodistribution in ddY mouse spleen at 1 uCi/100 uL, iv after 60 mins by gamma counting; format: ADME, organism-based; settings: in vivo, 1 h
Liver [31] = test: Biodistribution in ddY mouse liver at 1 uCi/100 uL, iv after 120 mins by gamma counting; format: ADME, organism-based; settings: in vivo, 2 h
Heart [32] = test: Biodistribution in ddY mouse heart at 1 uCi/100 uL, iv after 15 mins by gamma counting; format: ADME, organism-based; settings: in vivo, 0.25 h; how it was run: as §1
Heart [33] = test: Biodistribution in ddY mouse heart at 1 uCi/100 uL, iv after 120 mins by gamma counting; format: ADME, organism-based; settings: in vivo, 2 h; how it was run: as §1
Lung [34] = test: Biodistribution in ddY mouse lung at 1 uCi/100 uL, iv after 120 mins by gamma counting; format: ADME, organism-based; settings: in vivo, 2 h
Intestine [35] = test: Biodistribution in ddY mouse intestine at 1 uCi/100 uL, iv after 15 mins by gamma counting; format: ADME, organism-based; settings: in vivo, 0.25 h; how it was run: as §1
Lung [36] = test: Biodistribution in ddY mouse lung at 1 uCi/100 uL, iv after 2 mins by gamma counting; format: ADME, organism-based; settings: in vivo
Kidney [37] = test: Biodistribution in ddY mouse kidney at 1 uCi/100 uL, iv after 15 mins by gamma counting; format: ADME, organism-based; settings: in vivo, 0.25 h; how it was run: as §1
Stomach [38] = test: Biodistribution in ddY mouse stomach at 1 uCi/100 uL, iv after 60 mins by gamma counting; format: ADME, organism-based; settings: in vivo, 1 h
Thyroid gland [39] = test: Biodistribution in ddY mouse thyroid at 1 uCi/100 uL, iv after 15 mins by gamma counting; format: ADME, organism-based; settings: in vivo, 0.25 h
Blood [40] = test: Biodistribution in ddY mouse blood at 1 uCi/100 uL, iv after 120 mins by gamma counting; format: ADME, organism-based; settings: in vivo, 2 h; how it was run: as §1
Brain [41] = test: Biodistribution in ddY mouse brain at 1 uCi/100 uL, iv after 15 mins by gamma counting; format: ADME, organism-based; settings: in vivo, 0.25 h; how it was run: as §1
Blood [42] = test: Biodistribution in ddY mouse blood at 1 uCi/100 uL, iv after 2 mins by gamma counting; format: ADME, organism-based; settings: in vivo; how it was run: as §1
Brain [43] = test: Ratio of drug uptake in ddY mouse brain at 1 uCi/100 uL, iv after 2 mins to drug uptake in ddY mouse brain at 1 uCi/100 uL, iv after 60 mins; format: ADME, organism-based; settings: in vivo
How it was run: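 Normal female ddY mice (5 weeks) received the radiotracer iv, and brain uptake (% ID/g, n = 4) was measured by gamma counting at 2 and 60 min. The index is brain uptake at 2 min divided by brain uptake at 60 min.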

Lung [44] = test: Biodistribution in ddY mouse lung at 1 uCi/100 uL, iv after 30 mins by gamma counting; format: ADME, organism-based; settings: in vivo, 0.5 h
Liver [45] = test: Biodistribution in ddY mouse liver at 1 uCi/100 uL, iv after 2 mins by gamma counting; format: ADME, organism-based; settings: in vivo
Thyroid gland [46] = test: Biodistribution in ddY mouse thyroid at 1 uCi/100 uL, iv after 60 mins by gamma counting; format: ADME, organism-based; settings: in vivo, 1 h
Heart [47] = test: Biodistribution in ddY mouse heart at 1 uCi/100 uL, iv after 2 mins by gamma counting; format: ADME, organism-based; settings: in vivo; how it was run: as §1
Thyroid gland [48] = test: Biodistribution in ddY mouse thyroid at 1 uCi/100 uL, iv after 2 mins by gamma counting; format: ADME, organism-based; settings: in vivo
Liver [49] = test: Biodistribution in ddY mouse liver at 1 uCi/100 uL, iv after 15 mins by gamma counting; format: ADME, organism-based; settings: in vivo, 0.25 h
Stomach [50] = test: Biodistribution in ddY mouse stomach at 1 uCi/100 uL, iv after 2 mins by gamma counting; format: ADME, organism-based; settings: in vivo
Stomach [51] = test: Biodistribution in ddY mouse stomach at 1 uCi/100 uL, iv after 120 mins by gamma counting; format: ADME, organism-based; settings: in vivo, 2 h
Spleen [52] = test: Biodistribution in ddY mouse spleen at 1 uCi/100 uL, iv after 15 mins by gamma counting; format: ADME, organism-based; settings: in vivo, 0.25 h

Nc1ccc(/C=C/C(=O)/C=C/c2ccc([125I])cc2)cc1
Drug uptake (Kidney [1]): 16.31 % ID/g
Drug uptake (Stomach [2]): 3.1 % ID/organ
Drug uptake (Intestine [3]): 10.85 % ID/g
Drug uptake (Kidney [4]): 11.2 % ID/g
Drug uptake (Kidney [5]): 9.52 % ID/g
Drug uptake (Spleen [6]): 1.79 % ID/g
Drug uptake (Blood [7]): 1.72 % ID/g
Drug uptake (Spleen [8]): 1.13 % ID/g
Drug uptake (Kidney [9]): 9 % ID/g
Drug uptake (Brain [10]): 1.36 % ID/g
Drug uptake (Intestine [11]): 25.7 % ID/g
Drug uptake (Heart [12]): 0.83 % ID/g
Drug uptake (Stomach [13]): 3.12 % ID/organ
Drug uptake (Blood [14]): 4.12 % ID/g
Drug uptake (Heart [15]): 2.01 % ID/g
logD [16]: 3.26
Drug uptake (Spleen [17]): 2.8 % ID/g
Drug uptake (Brain [18]): 0.4 % ID/g
Drug uptake (Lung [19]): 2.43 % ID/g
Drug uptake (Intestine [20]): 2.27 % ID/g
Drug uptake (Blood [21]): 4.93 % ID/g
Drug uptake (Intestine [22]): 25.97 % ID/g
Drug uptake (Thyroid gland [23]): 11.49 % ID/g
Drug uptake (Lung [24]): 6.06 % ID/g
Drug uptake (Thyroid gland [25]): 21.98 % ID/g
Drug uptake (Liver [26]): 16.43 % ID/g
Drug uptake (Brain [27]): 0.54 % ID/g
Drug uptake (Liver [28]): 24.17 % ID/g
Drug uptake (Brain [29]): 4.56 % ID/g
Drug uptake (Spleen [30]): 0.8 % ID/g
Drug uptake (Liver [31]): 17.57 % ID/g
Drug uptake (Heart [32]): 3.45 % ID/g
Drug uptake (Heart [33]): 1.11 % ID/g
Drug uptake (Lung [34]): 2.82 % ID/g
Drug uptake (Intestine [35]): 6.9 % ID/g
Drug uptake (Lung [36]): 9.25 % ID/g
Drug uptake (Kidney [37]): 22.81 % ID/g
Drug uptake (Stomach [38]): 2.12 % ID/organ
Drug uptake (Thyroid gland [39]): 8.39 % ID/g
Drug uptake (Blood [40]): 2.52 % ID/g
Drug uptake (Brain [41]): 2.37 % ID/g
Drug uptake (Blood [42]): 3.89 % ID/g
Ratio (Brain [43]): 8.44
Drug uptake (Lung [44]): 4.81 % ID/g
Drug uptake (Liver [45]): 16.98 % ID/g
Drug uptake (Thyroid gland [46]): 14.14 % ID/g
Drug uptake (Heart [47]): 7.06 % ID/g
Drug uptake (Thyroid gland [48]): 8.64 % ID/g
Drug uptake (Liver [49]): 29.08 % ID/g
Drug uptake (Stomach [50]): 1.37 % ID/organ
Drug uptake (Stomach [51]): 3.07 % ID/organ
Drug uptake (Spleen [52]): 2.02 % ID/g
